Experimental data published in ChEMBL document CHEMBL1268941, “Bromophenols as Candida albicans isocitrate lyase inhibitors” (Bioorg Med Chem Lett, 2010).
≈ marks a conversion by molar mass, not a printed value.

What was measured:
Isocitrate lyase = Isocitrate lyase (Candida albicans, UniProt Q9P8Q7); experiment: Inhibition of Candida albicans ATCC 10231 isocitrate lyase
Trichophyton rubrum = experiment: Antimicrobial activity against Trichophyton rubrum IFO 9185 after 48 to 72 hrs by broth dilution method; type: functional
In short: (§1)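 For C. albicans, cells were grown 48 h at 28 °C in YPD broth (1% yeast extract, 2% peptone, 2% dextrose), centrifuged and washed twice in sterile distilled water. A. fumigatus, T. rubrum and T. mentagrophytes were grown on potato dextrose agar for 2 weeks at 28 °C. Compound stocks made in DMSO. Microtiter plates incubated 48–72 h at 28 °C. Read-out was the MIC.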

[1] = system: Trichophyton mentagrophytes; experiment: Antimicrobial activity against Trichophyton mentagrophytes IFO 40996 after 48 to 72 hrs by broth dilution method; type: functional; in short: as §1
Aspergillus fumigatus = experiment: Antimicrobial activity against Aspergillus fumigatus HIC 6094 after 48 to 72 hrs by broth dilution method; type: functional; in short: as §1
Proteus vulgaris = experiment: Antimicrobial activity against Proteus vulgaris ATCC 3851 after 24 hrs by broth dilution method; type: functional; conditions: ATCC 3851, 24 h
In short: (§2)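 Test bacteria grown overnight at 37 °C in LB broth, centrifuged and washed twice in sterile distilled water. Compound stocks made in DMSO and diluted in broth. Each microtiter well received 10 µl of broth holding about 10⁵ cfu/ml of bacteria. Plates incubated 24 h at 37 °C. Read-out was the MIC.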

Candida albicans = experiment: Antimicrobial activity against Candida albicans ATCC 10231 after 48 to 72 hrs by broth dilution method; type: functional; in short: as §1
Salmonella typhimurium = experiment: Antimicrobial activity against Salmonella Typhimurium ATCC 14028 after 24 hrs by broth dilution method; type: functional, Salmonella enterica subsp. enterica serovar Typhimurium; conditions: Salmonella enterica, ATCC 14028, 24 h; in short: as §2
Bacillus subtilis = experiment: Antimicrobial activity against Bacillus subtilis ATCC 6633 after 24 hrs by broth dilution method; type: functional; conditions: ATCC 6633, 24 h; in short: as §2
Staphylococcus aureus = experiment: Antimicrobial activity against Staphylococcus aureus ATCC 6538p after 24 hrs by broth dilution method; type: functional; in short: as §2
Micrococcus luteus = experiment: Antimicrobial activity against Micrococcus luteus IFO 12708 after 24 hrs by broth dilution method; type: functional; conditions: IFO 12708, 24 h; in short: as §2

Sequence of Isocitrate lyase (Q9P8Q7 whole entry): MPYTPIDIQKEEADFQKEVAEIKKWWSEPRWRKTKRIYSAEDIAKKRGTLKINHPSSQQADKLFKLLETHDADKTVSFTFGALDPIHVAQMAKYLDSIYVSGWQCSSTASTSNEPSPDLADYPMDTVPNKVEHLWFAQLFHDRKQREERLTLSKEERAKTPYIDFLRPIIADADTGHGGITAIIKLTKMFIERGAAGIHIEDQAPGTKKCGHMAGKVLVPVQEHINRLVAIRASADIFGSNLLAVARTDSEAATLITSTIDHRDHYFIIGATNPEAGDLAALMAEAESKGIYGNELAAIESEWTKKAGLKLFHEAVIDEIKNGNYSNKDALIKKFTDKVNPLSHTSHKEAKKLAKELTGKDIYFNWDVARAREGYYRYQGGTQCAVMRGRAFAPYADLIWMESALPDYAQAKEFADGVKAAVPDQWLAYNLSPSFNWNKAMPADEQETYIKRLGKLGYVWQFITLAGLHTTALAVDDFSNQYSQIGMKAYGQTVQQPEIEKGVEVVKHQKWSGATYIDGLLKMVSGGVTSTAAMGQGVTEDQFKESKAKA

| IC50 (Isocitrate lyase) [µM] | MIC (Trichophyton rubrum) [µg/mL] | MIC [1] [µg/mL] | MIC (Aspergillus fumigatus) [µg/mL] | MIC (Proteus vulgaris) [µg/mL] | MIC (Candida albicans) [µg/mL] | MIC (Salmonella typhimurium) [µg/mL] | MIC (Bacillus subtilis) [µg/mL] | MIC (Staphylococcus aureus) [µg/mL] | MIC (Micrococcus luteus) [µg/mL] | Compound |
| --- | --- | --- | --- | --- | --- | --- | --- | --- | --- | --- |
| > 100 | > 100 | > 100 | > 100 | > 100 | > 100 | 100 (≈ 427 µM) | > 100 | 50 (≈ 213 µM) | 100 (≈ 427 µM) | Oc1ccc(Oc2ccc(O)c(O)c2)cc1O |
| 68.2 | > 100 | > 100 | > 100 | > 100 | > 100 | 100 (≈ 319 µM) | > 100 | 100 (≈ 319 µM) | 100 (≈ 319 µM) | Oc1ccc(Oc2cc(O)c(O)cc2Br)cc1O |
| 30.9 | > 100 | > 100 | > 100 | 100 (≈ 255 µM) | > 100 | 100 (≈ 255 µM) | 100 (≈ 255 µM) | 100 (≈ 255 µM) | 50 (≈ 128 µM) | Oc1cc(Br)c(Oc2cc(O)c(O)cc2Br)cc1O |
| 22.6 | > 100 | > 100 | > 100 | > 100 | > 100 | > 100 | > 100 | > 100 | > 100 | O=C(c1ccc(O)c(O)c1)c1ccc(O)c(O)c1 |
| 8.89 | > 100 | > 100 | > 100 | > 100 | > 100 | > 100 | 100 (≈ 248 µM) | > 100 | 100 (≈ 248 µM) | O=C(c1cc(O)c(O)c(Br)c1)c1cc(O)c(O)c(Br)c1 |
| 58.5 | > 100 | 100 (≈ 406 µM) | > 100 | 100 (≈ 406 µM) | > 100 | 100 (≈ 406 µM) | 100 (≈ 406 µM) | 50 (≈ 203 µM) | 100 (≈ 406 µM) | Oc1ccc(CCc2ccc(O)c(O)c2)cc1O |
| 21.2 | 50 (≈ 124 µM) | 100 (≈ 247 µM) | 50 (≈ 124 µM) | 50 (≈ 124 µM) | 50 (≈ 124 µM) | 50 (≈ 124 µM) | 50 (≈ 124 µM) | 50 (≈ 124 µM) | 50 (≈ 124 µM) | Oc1cc(Br)c(CCc2cc(O)c(O)cc2Br)cc1O |
| > 381 | > 100 | > 100 | > 100 | > 100 | > 100 | > 100 | > 100 | > 100 | > 100 | Oc1ccc(COCc2ccc(O)c(O)c2)cc1O |
| 11.6 | 12.5 (≈ 22.7 µM) | 25 (≈ 45.5 µM) | 25 (≈ 45.5 µM) | 25 (≈ 45.5 µM) | 25 (≈ 45.5 µM) | 50 (≈ 90.9 µM) | 25 (≈ 45.5 µM) | 50 (≈ 90.9 µM) | 50 (≈ 90.9 µM) | Oc1cc(Oc2cc(O)c(O)c(Br)c2Br)c(Br)c(Br)c1O |
| 2.65 | > 100 | > 100 | > 100 | 100 (≈ 207 µM) | 100 (≈ 207 µM) | 100 (≈ 207 µM) | 50 (≈ 104 µM) | 100 (≈ 207 µM) | 50 (≈ 104 µM) | O=C(c1cc(O)c(O)c(Br)c1)c1cc(O)c(O)c(Br)c1Br |
| 14.8 | > 100 | > 100 | > 100 | 100 (≈ 207 µM) | 100 (≈ 207 µM) | 100 (≈ 207 µM) | 50 (≈ 104 µM) | 100 (≈ 207 µM) | 100 (≈ 207 µM) | Oc1cc(Br)c(CCc2cc(O)c(O)c(Br)c2Br)cc1O |
| 15.6 | > 100 | > 100 | > 100 | > 100 | > 100 | > 100 | > 100 | > 100 | > 100 | Oc1cc(Br)c(COCc2cc(O)c(O)c(Br)c2Br)cc1O |
| 18.4 | 1.56 (≈ 2.85 µM) | 1.56 (≈ 2.85 µM) | 0.78 (≈ 1.42 µM) | 50 (≈ 91.3 µM) | 1.56 (≈ 2.85 µM) | 50 (≈ 91.3 µM) | 25 (≈ 45.6 µM) | 25 (≈ 45.6 µM) | 25 (≈ 45.6 µM) | Oc1cc(Cc2cc(O)c(O)c(Br)c2Br)c(Br)c(Br)c1O |
| 46.2 | > 100 | 50 (≈ 128 µM) | > 100 | 25 (≈ 64.1 µM) | > 100 | 25 (≈ 64.1 µM) | 25 (≈ 64.1 µM) | 25 (≈ 64.1 µM) | 12.5 (≈ 32 µM) | Oc1cc(Br)c(Cc2cc(O)c(O)cc2Br)cc1O |
| 28.1 | > 100 | > 100 | > 100 | > 100 | > 100 | > 100 | > 100 | > 100 | > 100 | Oc1cc(COCc2cc(O)c(O)c(Br)c2Br)c(Br)c(Br)c1O |

| Compound | IC50 (Isocitrate lyase) [µM] | MIC (Trichophyton rubrum) [µg/mL] | MIC [1] [µg/mL] | MIC (Aspergillus fumigatus) [µg/mL] | MIC (Proteus vulgaris) [µg/mL] | MIC (Candida albicans) [µg/mL] | MIC (Salmonella typhimurium) [µg/mL] | MIC (Bacillus subtilis) [µg/mL] | MIC (Staphylococcus aureus) [µg/mL] | MIC (Micrococcus luteus) [µg/mL] |
| --- | --- | --- | --- | --- | --- | --- | --- | --- | --- | --- |
| C[C@@H]1[C@H](O)[C@@H](C)/C=C/C=C/C=C/C=C/C=C/C=C/C=C/[C@H](O[C@@H]2O[C@H](C)[C@@H](O)[C@H](N)[C@@H]2O)C[C@@H]2O[C@](O)(C[C@@H](O)C[C@@H](O)[C@H](O)CC[C@@H](O)C[C@@H](O)CC(=O)O[C@H]1C)C[C@H](O)[C@H]2C(=O)O [AMPHOTERICIN B] | – | 3.12 (≈ 3.38 µM) | 3.12 (≈ 3.38 µM) | 3.12 (≈ 3.38 µM) | – | 6.25 (≈ 6.76 µM) | – | – | – | – |
| CC1(C)S[C@@H]2[C@H](NC(=O)[C@H](N)c3ccccc3)C(=O)N2[C@H]1C(=O)O [AMPICILLIN] | – | – | – | – | 3.12 (≈ 8.93 µM) | – | 1.56 (≈ 4.46 µM) | 1.56 (≈ 4.46 µM) | 1.56 (≈ 4.46 µM) | 3.12 (≈ 8.93 µM) |
